AHR act = human AHR activation; AHR-responsive luciferase reporter cells, luminescence; AID 2796; activation, % at 5 µM; 2.5% of 320,000 active; P35869; in the data active means activation above about 47%;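 further: 0% = vehicle wells and 100% = reference agonist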
FXIa inh = factor XIa (human) inhibition. purified FXIa, Boc-Glu-Ala-Arg-AMC fluorogenic substrate. P03951. AID 798. inhibition, % at 5 µM. 0.14% of 220,000 active;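 active means inhibition of at least 40%; inactive means inhibition below 40%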;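 further: fluorescence of freed AMC excited at 355 nm; 0% = enzyme without compound and 100% = no enzyme blank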
Target sequence (P03951 19-387 limits assumed): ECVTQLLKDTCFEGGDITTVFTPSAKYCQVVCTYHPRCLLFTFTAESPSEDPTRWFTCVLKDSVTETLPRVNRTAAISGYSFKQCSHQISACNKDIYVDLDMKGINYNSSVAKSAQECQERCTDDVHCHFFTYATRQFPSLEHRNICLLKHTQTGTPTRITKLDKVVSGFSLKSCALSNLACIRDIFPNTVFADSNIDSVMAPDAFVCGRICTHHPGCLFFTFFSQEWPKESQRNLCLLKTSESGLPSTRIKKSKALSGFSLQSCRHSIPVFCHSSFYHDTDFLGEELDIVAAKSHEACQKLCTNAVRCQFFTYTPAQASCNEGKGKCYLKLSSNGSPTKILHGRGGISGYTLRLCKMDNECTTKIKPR
Target sequence (P03951 388-625 limits assumed): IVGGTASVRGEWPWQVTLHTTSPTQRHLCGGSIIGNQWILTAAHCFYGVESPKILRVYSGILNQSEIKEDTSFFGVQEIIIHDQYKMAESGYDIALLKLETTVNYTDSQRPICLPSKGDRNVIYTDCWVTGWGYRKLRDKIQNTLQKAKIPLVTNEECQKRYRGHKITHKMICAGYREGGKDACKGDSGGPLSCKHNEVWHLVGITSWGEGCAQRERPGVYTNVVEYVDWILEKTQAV
hK5 inh = blocks human kallikrein 5 protease activity; Q9Y337; recombinant hK5, fluorogenic AMC substrate cleavage; inhibition, % at 5 µM; 0.59% of 210,000 active; AID 873;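 active means inhibition of 40% or more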;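 further: 0% = enzyme controls without compound and 100% = no-enzyme blanks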
STAT3 act = STAT3 signaling activation; U3A cells, IL-6 STAT3-luciferase reporter, luminescence; 100% = signal with IL-6 EC80 alone; 0.91% of 190,000 active; activation (% of control), % at 5.6 µM;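 active means activation above the screen-wide mean of compound activation plus 3 SD, cut at about 130% in these data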;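 further: 0% = background luminescence of wells with medium and substrate only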
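Material: human STAT1-deficient U3A cells with stable STAT3-luciferase reporter / Probe or stimulus: IL-6 stimulus at 33 ng/mL final / Schedule: 1 h compound pre-exposure, 6 h IL-6 stimulation, 37 °C / Technique: luminescence / Read-out basis: percent of IL-6-only median luminescence / Control set: IL-6-only high control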
thrombin 1536 = blocks human thrombin protease activity; 0.26% of 220,000 active; inhibition, % at 5 µM; alpha-thrombin, Boc-VPR-AMC fluorogenic substrate cleavage;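 active means inhibition at or above 40%; inactive means inhibition below 40%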;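 further: 0% = enzyme with no compound and 100% = wells without enzyme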
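System: Human alpha-thrombin protein | Medium: pH 7.5 Tris (50 mM) with NaCl 150 mM, Tween 20 0.05% | Times: Enzyme reaction carried out at room temperature | Detection: AMC fluorescence, 355/460 nm | Evaluation: Percent inhibition scaled between no-compound controls and no-enzyme blanks | Benchmarks: Enzyme without compound as high, wells lacking enzyme as low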
FXIIa inh 1536 = factor XIIa (human) inhibition; purified FXIIa, Boc-QGR-AMC fluorogenic substrate, 2 h; AID 800; inhibition, % at 5 µM; 0.3% of 220,000 active; P00748; in the data active means inhibition above about 40%;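 further: 0% = enzyme with no compound and 100% = blank without enzyme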
An asterisk follows results filed as active; . = no result given. Only some compounds are listed: those with a hit (about 3.5% of all), similar ones and a draw of the others.

SMILES	AHR act	FXIa inh	hK5 inh	STAT3 act	thrombin 1536	FXIIa inh 1536
Cc1nnc(NC(=O)c2c(F)cccc2F)s1	0	6	-7	103	-3	21
O=C(O)c1cc(N/N=C/c2c[nH]c3ccccc23)ccc1Cl	58*	.	.	.	.	.
CCCCN(CC)CCNC(=O)c1cc2c(-c3ccccc3F)nn(C)c2s1	9	.	.	.	.	.
C=CCNc1ncnc2c1cnn2-c1ccc(C)cc1C	6	-5	-8	106	-3	3
COC(=O)Cc1ccc(NC(=S)N2CCN(CCO)CC2)cc1	-1	.	.	.	.	.
Cc1cc(Cl)nc(SCC(=O)c2ccccc2)n1	61*	.	.	.	.	.
O=S(=O)(c1ccc(Cl)cc1)N1CCCCCC1	12	.	.	.	.	.
Cc1ccc(-c2nc(Nc3cccc(O)c3)c3ccccc3n2)cc1	31	.	.	.	.	.
C(=N\Nc1nc(-c2ccccc2)cs1)/c1ccncc1	60*	-3	2	97	-10	7
O=C(Nc1cc(Cl)ccc1-n1cncn1)c1cc(F)c(F)c(F)c1F	56*	.	.	.	.	.
C/C(=N/NC(=O)c1ccc(Cl)s1)c1ccc(NC(=O)COc2ccc(Cl)cc2)cc1	55*	1	-24	84	4	6
O=C(Nc1cc(Cl)ccc1-n1cncn1)c1ccc(Br)o1	61*	.	.	.	.	.
O=C(NCc1ccccc1)N1CCOCC1	0	5	3	.	0	8
Cn1c(SCC(=O)c2ccc3c(c2)OCCO3)nnc1C1CC1	13	25	-12	101	11	27
Cc1cc(C(=O)N/N=C/c2c(C)n(C)c3ccccc23)n[nH]1	77*	6	-12	92	-1	16
CC(=O)N/C(=C\c1ccccc1)C(=O)OCC(=O)NC1CCS(=O)(=O)C1 (stereo unspecified)	-1	.	.	.	.	.
CCn1nnc2cc(C(=O)Nc3cccc(S(=O)(=O)N(C)C)c3)ccc21	-1	.	.	.	.	.
CCn1c2ccccc2c2cc(NC(=O)CSc3nnc(-c4ccccc4OC)n3N)ccc21	57*	-3	-3	108	-1	8
N#CC(C(=S)Nc1ccccc1)c1nc2ccccc2[nH]1 (stereo unspecified)	73*	3	-13	.	2	10
Cc1ccc(N2C(=O)c3ccccc3C2=O)cc1	45	2	3	.	1	5
O=C(Nc1cccc(Cl)c1)c1csc(-c2ccccc2)n1	93*	11	17	104	-4	11
CCn1c(C)nc2cc(C(=O)NNC(=S)Nc3ccccc3OC)ccc21	5	2	-11	.	5	6
CCCCCc1ccc(CC(=O)N2CCOCC2)cc1	0	.	.	.	.	.
C=CCN1C(=O)C2(NNc3ccccc3O2)c2ccccc21 (stereo unspecified)	39	8	-10	104	-2	11
Cc1ccccc1OCC(=O)Nc1sc(C(=O)Nc2cccc(C)c2C)c(C)c1C#N	0	-1	45*	101	5	13
SMILES	AHR act	FXIa inh	hK5 inh	STAT3 act	thrombin 1536	FXIIa inh 1536
CC1CC(C)CN(C(=O)C(Cc2ccccc2)NC(=O)c2ccccc2)C1 (stereo unspecified)	0	.	.	.	.	.
COc1ccc(N=C(c2ccccc2)c2c(C)[nH]n(-c3ccccc3)c2=O)c(OC)c1	-4	-2	-4	.	-5	5
CCOC(=O)Cn1ncn(-c2ccc(OC(F)(F)F)cc2)c1=O	1	2	.	110	2	12
Cc1occc1C(=O)Nc1cc(C(F)(F)F)ccc1Cl	6	15	27	81	50*	27
N/C(=N\OC(=O)c1cccc2ccccc12)c1cccc([N+](=O)[O-])c1	15	-2	-12	89	-4	1
CCC(C)[C@H](Nc1nc(-c2ccccc2)nc2c1oc1ccccc12)C(=O)O (stereo partly specified)	8	-3	7	124	-4	5
Cc1cc(NC(=O)C2CC(=O)N(c3cccc(Cl)c3)C2)no1 (stereo unspecified)	2	.	.	.	.	.
O=C(Nc1ccc(Cl)c(Cl)c1)c1csc(-c2ccccc2)n1	74*	-7	-37	106	1	3
C/C(=N\Nc1ccc(Cl)c(Cl)c1)c1ccc(-n2ccnc2)cc1	23	3	-20	91	-11	0
COc1ccccc1NC(=S)N/N=C1\CC(C)(C)Oc2ccc(O)cc21	24	30	57*	90	9	36
COc1ccc(C)cc1NC(=O)C1CCCN(S(=O)(=O)c2cccc3cccnc23)C1 (stereo unspecified)	3	.	.	.	.	.
O=C(Nc1cccc(F)c1)c1ccc(-c2ccccc2Cl)o1	50*	6	-4	97	0	4
CCCCCCOc1ccc(NC(=O)CC2C(=O)N(CC)C(=S)N2Cc2ccco2)cc1 (stereo unspecified)	-2	-5	-18	104	-5	0
COc1ccc2c(c1)c1nnc(SCC(=O)NC3CC3)nc1n2C	72*	.	.	.	.	.
O=C(Cc1ccc([N+](=O)[O-])cc1)Nc1ccc(Cl)cc1	10	-3	2	104	-17	4
COc1ccccc1NC(=S)N(Cc1ccco1)Cc1cc2cc(C)ccc2[nH]c1=O	71*	14	38	99	48*	16
O=C(N/N=C/c1c[nH]c2ccccc12)c1ccn(Cc2ccc(Cl)cc2Cl)n1	50*	-2	17	135*	-2	-8
CC1=C/C(=N\NC(=S)Nc2cccnc2)CC(C)(C)C1	.	40*	13	106	4	22
COc1ccc(C(C(=O)NCc2ccc(F)cc2)N(C(=O)c2csnn2)C2CC2)cc1 (stereo unspecified)	1	.	.	.	.	.
COc1c2occc2c(OC(C)=O)c2c(=O)cc(C)oc12	54*	.	.	.	.	.
O=C(NC1CC1)C1=C[C@@H](c2c[nH]c3ccccc23)C[C@@H](OCCCCO)O1	65*	1	0	.	1	7
COc1ccccc1/C=N/Nc1cc(C)nc(N2CCOCC2)n1	51*	6	7	.	5	8
COc1ccc(Cl)cc1NC(=O)Nc1cc(C)on1	55*	.	.	.	.	.
O=C(CN1C(=O)/C(=C/c2ccccc2F)Sc2ccccc21)NCC1CCCO1 (stereo unspecified)	3	.	.	.	.	.
CCC(=O)Nc1ccc(C(=O)CSc2nc3ccc(C)cc3[nH]2)cc1	34	-5	-11	103	-9	-2
Clc1ccc(Sc2ccccn2)cc1	0	.	.	.	.	.
Cc1ccccc1-n1ncc(C(C)NS(=O)(=O)c2sccc2C)c1C (stereo unspecified)	1	.	.	.	.	.
O=C1Cc2ccccc2C(c2ccc(Br)cc2)N1 (stereo unspecified)	0	-2	-3	93	2	11
